Assay type in all cases: functional, cell-based
One test has as its system NCM460. The test is described as follows: Cytotoxicity against human NCM460 cells assessed as reduction in cell viability after 48 hrs by MTT assay. Particulars: NCM460, 48 h. A digest of the protocol:
(§1)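 Cells exposed 48 h to compounds at 0.0625 to 40 μM, with cisplatin and paclitaxel as positive controls. Survival read by MTT, absorbance at 570 nm. Data are means of three replicates. IC50 derived from a standard dose–response curve fit.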
(Tetrazolium assays rely on reduction of a dye to a coloured formazan, in cell work by metabolically active cells.)

The test system of another test is SMMC-7721. Put plainly: Cytotoxicity against human SMMC-7721 cells assessed as reduction in cell viability after 48 hrs by MTT assay. Particulars: SMMC-7721, 48 h. Summed up: as §1
The test system of the next test is HL-60. The test is described as follows: Cytotoxicity against human HL-60 cells assessed as reduction in cell viability after 48 hrs by MTT assay. The conditions noted are these: HL-60, 48 h. A digest of the protocol:
as §1

The test system of a further test is MCF7. Put plainly: Cytotoxicity against human MCF7 cells assessed as reduction in cell viability after 48 hrs by MTT assay. The conditions noted are these: MCF7, 48 h. A digest of the protocol: as §1
The next test has as its system A549. Put plainly: Cytotoxicity against human A549 cells assessed as reduction in cell viability after 48 hrs by MTT assay. Particulars: A549, 48 h. Summed up: as §1
A further test has as its system SW480. Put plainly: Cytotoxicity against human SW480 cells assessed as reduction in cell viability after 48 hrs by MTT assay. Particulars: SW480, 48 h. Summed up:
as §1

Take `CC(=O)N[C@H](CC(=O)OC[C@@]1(C)CCC[C@]2(C)C3=C(CC[C@@H]12)C(=O)OC3)c1ccccc1`: the half-maximal inhibitory concentration (IC50) with NCM460, in the test with SMMC-7721, with HL-60, in the test with MCF7, in the test on A549 and with SW480 was above 40 µM in each case.

As to `CC(=O)N[C@H](CC(=O)O[C@@H]1C[C@](C)(CO)[C@@H]2CCC3=C(COC3=O)[C@@]2(C)C1)c1ccccc1`, the IC50 with NCM460, in the test with SMMC-7721, in the test with HL-60, with MCF7, in the test on A549 and in the test with SW480 was above 40 µM throughout.

On to `C[C@]1(CO)CCC[C@]2(C)C3=C(CC[C@@H]12)C(=O)OC3`, for which the IC50 in the test with NCM460, in the test on SMMC-7721, with HL-60, with MCF7, in the test with A549 and with SW480 was above 40 µM throughout.

For `CC(=O)O[C@H]1C(=O)[C@@]2(C)[C@H]([C@H](OC(=O)c3ccccc3)[C@]3(O)C[C@H](OC(=O)[C@H](O)[C@@H](NC(=O)c4ccccc4)c4ccccc4)C(C)=C1C3(C)C)[C@]1(OC(C)=O)CO[C@@H]1C[C@@H]2O` [PACLITAXEL], the half-inhibitory concentration (IC50) with NCM460, in the test on SMMC-7721, with HL-60, in the test on MCF7, in the test on A549 and with SW480 was below 0.008 µM each time.

Take `CC(=O)N[C@H](CC(=O)O[C@@H]1C[C@](C)(C=O)[C@@H]2CCC3=C(COC3=O)[C@@]2(C)C1)c1ccccc1`: the concentration for half-maximal inhibition (IC50) (in general, the concentration that inhibits the measured activity by half) with NCM460 is above 40 µM; in the test on SMMC-7721, 19.4 µM; with HL-60 it was 9.9 µM; in the test on MCF7, 18.3 µM; with A549 it was 28.4 µM; with SW480, 16.4 µM.

On to `CC(=O)N[C@H](CC(=O)O[C@@H]1CC(C)(C)[C@@H]2CCC3=C(COC3=O)[C@@]2(C)C1)c1ccccc1`, for which the half-inhibitory concentration (IC50) is above 40 µM with NCM460; 12.6 µM in the test with SMMC-7721; 7.3 µM in the test with HL-60; 11.8 µM in the test on MCF7; 15 µM in the test with A549; 12.4 µM with SW480.

The values above are taken from ChEMBL document CHEMBL4665690, “Proversilins A-E, Drimane-Type Sesquiterpenoids from the Endophytic Aspergillus versicolor” (J Nat Prod, 2020).
